Measurements taken from ChEMBL document CHEMBL3627694, “Estrogenic activity of bis(4-hydroxyphenyl)methanes with cyclic hydrophobic structure” (Bioorg Med Chem, 2015).

How the values were obtained:
Homo sapiens = species on record: Homo sapiens; experiment: Ratio of RBA for human recombinant ER beta to RBA for human recombinant ER alpha
In short: (§1)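 Human recombinant ERα or ERβ, 0.5 µg/tube, in buffer of 20 mM Tris–HCl pH 8.0, 0.3 M NaCl, 1 mM EDTA, 10 mM 2-mercaptoethanol, 0.2 mM PMSF. Incubated with 4 nM [6,7-³H]17β-estradiol ± unlabeled competitor, 4 °C, 18 h, in duplicate. Collected on nitrocellulose filter, washed, read by liquid scintillation. RBA taken with estradiol as 100; […] is the ERβ/ERα RBA ratio.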

MCF7 [1] = experiment: Anti-estrogenic activity in human MCF7 cells assessed as reduction in estradiol-induced increase in cell proliferation incubated for 4 days by WST-8 assay; assay type: functional, cell-based; details: MCF7, 96 h
In short: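 MCF-7 cells in phenol red-free low-glucose D-MEM with 5% sFBS, 2000 cells/well. Serial dilutions, 1×10^-13 to 1×10^-6 M, given with 0.1 nM estradiol, DMSO as control. 4 days in triplicate, medium with compound and estradiol renewed at day 2. Growth read by WST-8, absorbance at 450 nm after 2–4 h. IC50 from sigmoidal dose–response curves.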

[2] = target: Estrogen receptor beta (Homo sapiens) (UniProt Q92731); experiment: Displacement of [6,7-3H]17 beta-estradiol from human recombinant ER beta assessed as relative binding affinity incubated for 18 hrs at 4 degC by radiometric binding assay relative to estradiol; in short: as §1
[3] = target: T1, Estrogen receptor (Homo sapiens) (UniProt P03372); experiment: Displacement of [6,7-3H]17 beta-estradiol from human recombinant ER alpha assessed as relative binding affinity incubated for 18 hrs at 4 degC by radiometric binding assay relative to estradiol; in short: as §1
T1 sequence (whole entry): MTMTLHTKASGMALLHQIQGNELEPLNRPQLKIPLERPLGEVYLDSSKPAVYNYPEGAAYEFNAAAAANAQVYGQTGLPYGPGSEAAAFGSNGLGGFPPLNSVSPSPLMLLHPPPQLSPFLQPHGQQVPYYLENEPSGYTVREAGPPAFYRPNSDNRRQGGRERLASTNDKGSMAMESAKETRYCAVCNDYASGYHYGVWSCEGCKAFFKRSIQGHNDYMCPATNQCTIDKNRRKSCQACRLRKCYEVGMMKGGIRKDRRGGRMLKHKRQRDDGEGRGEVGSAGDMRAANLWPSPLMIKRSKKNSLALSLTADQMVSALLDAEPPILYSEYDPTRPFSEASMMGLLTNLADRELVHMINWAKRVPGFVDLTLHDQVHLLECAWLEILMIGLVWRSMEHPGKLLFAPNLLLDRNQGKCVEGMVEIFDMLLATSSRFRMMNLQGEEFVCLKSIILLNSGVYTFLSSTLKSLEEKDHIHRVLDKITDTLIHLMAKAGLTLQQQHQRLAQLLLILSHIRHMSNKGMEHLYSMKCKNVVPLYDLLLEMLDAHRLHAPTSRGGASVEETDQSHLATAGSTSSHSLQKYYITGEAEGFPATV

MCF7 [4] = experiment: Estrogenic activity in human MCF7 cells assessed as increase in cell proliferation incubated for 4 days by WST-8 assay relative to estradiol; assay type: functional; details: MCF7, 96 h
In short: (§2)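 MCF-7 cells kept in D-MEM with 10% FBS at 37 °C, 5% CO2. Before assay, switched to phenol red-free low-glucose D-MEM with 5% sFBS and seeded at 2000 cells/well. Serial dilutions, 1×10^-13 to 1×10^-6 M, given alone, DMSO as control. 4 days in triplicate, medium replaced after 2 days. WST-8 added, absorbance at 450 nm after 2–4 h. EC50 from sigmoidal curves; Emax relative to E2 as 100.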

MCF7 [5] = experiment: Estrogenic activity in human MCF7 cells assessed as increase in cell proliferation incubated for 4 days by WST-8 assay; assay type: functional, cell-based; details: MCF7, 96 h; in short: as §2

Sequence of Estrogen receptor beta (Homo sapiens) (Q92731 whole entry): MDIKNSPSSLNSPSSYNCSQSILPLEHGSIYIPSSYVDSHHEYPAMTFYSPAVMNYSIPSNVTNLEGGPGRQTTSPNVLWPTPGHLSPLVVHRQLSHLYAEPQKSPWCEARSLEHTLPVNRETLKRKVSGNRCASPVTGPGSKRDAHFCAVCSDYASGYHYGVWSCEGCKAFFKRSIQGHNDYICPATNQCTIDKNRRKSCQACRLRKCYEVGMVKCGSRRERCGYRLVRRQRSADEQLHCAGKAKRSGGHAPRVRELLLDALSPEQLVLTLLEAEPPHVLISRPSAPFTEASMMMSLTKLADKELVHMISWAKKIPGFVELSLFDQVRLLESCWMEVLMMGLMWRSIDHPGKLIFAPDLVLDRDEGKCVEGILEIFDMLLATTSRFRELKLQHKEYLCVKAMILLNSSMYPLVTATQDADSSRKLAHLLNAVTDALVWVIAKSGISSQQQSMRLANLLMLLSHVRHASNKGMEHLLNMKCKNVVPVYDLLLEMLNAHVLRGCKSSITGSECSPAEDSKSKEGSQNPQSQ

CC1(C)CCCC(C(c2ccc(O)cc2)c2ccc(O)cc2)C1 (stereo unspecified)
Ratio (Homo sapiens): 0.3
IC50 (MCF7 [1]): 64.9 nM
RBA [2]: 30.7%
RBA [3]: 98.8%
Emax (MCF7 [4]): 74%
EC50 (MCF7 [5]): 2.4 nM

Oc1ccc(C(c2ccc(O)cc2)C2CCC(F)(F)CC2)cc1
Ratio (Homo sapiens): 1.3
IC50 (MCF7 [1]): > 1000 nM
RBA [2]: 3.93%
RBA [3]: 2.71%
Emax (MCF7 [4]): 80%
EC50 (MCF7 [5]): 22.5 nM

Oc1ccc(C(c2ccc(O)cc2)C2CCC(Cl)(Cl)CC2)cc1
Ratio (Homo sapiens): 0.2
IC50 (MCF7 [1]): > 1000 nM
RBA [2]: 0.158%
RBA [3]: 0.662%
Emax (MCF7 [4]): 78%
EC50 (MCF7 [5]): 304 nM

Oc1ccc(C(c2ccc(O)cc2)C2CCC3(CC2)OCCO3)cc1
Ratio (Homo sapiens): 0.5
IC50 (MCF7 [1]): > 1000 nM
RBA [2]: 0.219%
RBA [3]: 0.465%
Emax (MCF7 [4]): 22%

CC1(C)CC(C(c2ccc(O)cc2)c2ccc(O)cc2)CC(C)(C)C1
Ratio (Homo sapiens): 1.2
IC50 (MCF7 [1]): 63.1 nM
RBA [2]: 35.2%
RBA [3]: 28.4%
Emax (MCF7 [4]): 32%

Oc1ccc(C(c2ccc(O)cc2)C2CCCCC2)cc1
Ratio (Homo sapiens): 2.3
IC50 (MCF7 [1]): > 1000 nM
RBA [2]: 15.5%
RBA [3]: 6.71%
Emax (MCF7 [4]): 79%
EC50 (MCF7 [5]): 54.1 nM

Oc1ccc(C(c2ccc(O)cc2)C2CCCC(F)(F)C2)cc1 (stereo unspecified)
Ratio (Homo sapiens): 0.7
IC50 (MCF7 [1]): 19.6 nM
RBA [2]: 4.29%
RBA [3]: 5.78%
Emax (MCF7 [4]): 58%
EC50 (MCF7 [5]): 16.6 nM

Oc1ccc(C(c2ccc(O)cc2)C2CCCC(Cl)(Cl)C2)cc1 (stereo unspecified)
Ratio (Homo sapiens): 1
IC50 (MCF7 [1]): > 1000 nM
RBA [2]: 15.7%
RBA [3]: 15.3%
Emax (MCF7 [4]): 70%
EC50 (MCF7 [5]): 4.6 nM

Oc1ccc(C(c2ccc(O)cc2)C2CCC(Br)(Br)CC2)cc1
Ratio (Homo sapiens): 0.2
IC50 (MCF7 [1]): > 1000 nM
RBA [2]: 0.18%
RBA [3]: 0.957%
Emax (MCF7 [4]): 64%
EC50 (MCF7 [5]): 211 nM

Oc1ccc(C(c2ccc(O)cc2)C2CCCC3(CCCCC3)C2)cc1 (stereo unspecified)
Ratio (Homo sapiens): 1.3
IC50 (MCF7 [1]): > 1000 nM
RBA [2]: 29.3%
RBA [3]: 21.9%
Emax (MCF7 [4]): 74%
EC50 (MCF7 [5]): 0.8 nM

CC1(C)CCC(C(c2ccc(O)cc2)c2ccc(O)cc2)CC1
Ratio (Homo sapiens): 1.2
IC50 (MCF7 [1]): > 1000 nM
RBA [2]: 3.02%
RBA [3]: 3.64%
Emax (MCF7 [4]): 72%
EC50 (MCF7 [5]): 68.4 nM

Oc1ccc(C(c2ccc(O)cc2)C2CCCC2)cc1
Ratio (Homo sapiens): 3
IC50 (MCF7 [1]): > 1000 nM
RBA [2]: 13.7%
RBA [3]: 4.61%
Emax (MCF7 [4]): 69%
EC50 (MCF7 [5]): 48.8 nM

Oc1ccc(C(c2ccc(O)cc2)C2CCCC3(C2)SCCCS3)cc1 (stereo unspecified)
Ratio (Homo sapiens): 0.2
IC50 (MCF7 [1]): > 1000 nM
RBA [2]: 8.43%
RBA [3]: 50.6%
Emax (MCF7 [4]): 80%
EC50 (MCF7 [5]): 0.39 nM
